Experimental data collected from several papers.
Each line is one published result; the experiments were not run side by side.
Target: Serine/threonine-protein kinase ULK1 (ULK1, Homo sapiens, UniProt O75385)
One construct used (O75385 1-1050): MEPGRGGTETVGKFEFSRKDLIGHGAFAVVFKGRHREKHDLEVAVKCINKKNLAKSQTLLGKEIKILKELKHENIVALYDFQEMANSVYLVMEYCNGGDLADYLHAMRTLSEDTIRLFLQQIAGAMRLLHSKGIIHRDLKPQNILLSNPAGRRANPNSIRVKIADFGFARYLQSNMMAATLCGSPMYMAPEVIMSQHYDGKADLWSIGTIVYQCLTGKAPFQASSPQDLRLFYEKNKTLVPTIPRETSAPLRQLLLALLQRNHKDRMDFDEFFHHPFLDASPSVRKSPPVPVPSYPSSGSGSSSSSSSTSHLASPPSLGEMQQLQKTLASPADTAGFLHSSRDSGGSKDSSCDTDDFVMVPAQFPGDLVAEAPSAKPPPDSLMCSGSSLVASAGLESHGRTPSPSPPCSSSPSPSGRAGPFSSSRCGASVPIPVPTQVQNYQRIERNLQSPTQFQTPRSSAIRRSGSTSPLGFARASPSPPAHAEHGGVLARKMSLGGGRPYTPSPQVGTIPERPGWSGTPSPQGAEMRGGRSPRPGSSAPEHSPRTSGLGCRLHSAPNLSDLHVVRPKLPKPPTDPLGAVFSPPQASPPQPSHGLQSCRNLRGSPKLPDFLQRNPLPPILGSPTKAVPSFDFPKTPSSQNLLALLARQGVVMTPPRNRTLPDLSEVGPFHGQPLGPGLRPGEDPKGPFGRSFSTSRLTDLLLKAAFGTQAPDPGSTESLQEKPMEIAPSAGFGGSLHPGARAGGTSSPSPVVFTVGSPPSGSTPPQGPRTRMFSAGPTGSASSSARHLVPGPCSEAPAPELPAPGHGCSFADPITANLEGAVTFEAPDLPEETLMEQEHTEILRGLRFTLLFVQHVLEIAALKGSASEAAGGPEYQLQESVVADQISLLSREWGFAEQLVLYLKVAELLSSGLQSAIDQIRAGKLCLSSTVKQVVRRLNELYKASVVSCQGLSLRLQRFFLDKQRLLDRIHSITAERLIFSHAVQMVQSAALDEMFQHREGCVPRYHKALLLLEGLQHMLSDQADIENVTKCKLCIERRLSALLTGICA

NS(=O)(=O)c1ccc(CNc2nc(Nc3cccc(NC(=O)N4CCCC4)c3)ncc2Br)cc1
remaining activity (enzyme activity, inhibitor, radiometric; 1 µM): 66%

C[S+]([O-])c1ccc(-c2nc(-c3ccncc3)c(-c3ccc(F)cc3)[nH]2)cc1 (stereo not shown)
remaining signal (cell-free assay; 0.5 µM): 89.3%

O=C(NCCCNc1nc(Nc2cccc(NC(=O)N3CCCC3)c2)ncc1I)c1cccs1
remaining activity (enzyme activity, inhibitor, radiometric; 1 µM): 4%

CCCCNc1ncc2c(-c3ccc(F)cc3)nn(C[C@H]3CC[C@H](N)CC3)c2n1
inhibition (target engagement in cells, inhibitor, chemoproteomics; 20 mM): 3.7%

CC(=O)N1CCC(c2ccc(C(=O)NC(=N)N)cc2C(F)(F)F)CC1
remaining binding (cell-free assay, competition with immobilised ligand; 1 µM): 100%

O=C1NC(=O)c2cc(Nc3ccc(F)cc3)c(Nc3ccc(F)cc3)cc21
remaining signal (cell-free assay; 0.5 µM): 102%

CCOCCn1cc(C(=O)Nc2ccc(-n3nc(-c4cccnc4)cc3C(F)(F)F)cn2)ccc1=O
remaining binding (cell-free assay, competition with immobilised ligand; 1 µM): 76%

Cc1nn(CC(F)(F)F)cc1Nc1nccc(NCCCNC(=O)C2CCC2)n1
remaining activity (enzyme activity, inhibitor, radiometric; 1 µM): 96%

O=C(NCc1ncc(C(F)(F)F)cc1Cl)c1ccc2c(c1)C1(CCS(=O)(=O)CC1)[C@@H](C1CC1)N2S(=O)(=O)c1ccc(F)cc1
remaining binding (cell-free assay, competition with immobilised ligand; 1 µM): 80%

Cc1nn(CC(F)(F)F)cc1Nc1nccc(NCCc2cnc[nH]2)n1
remaining activity (enzyme activity, inhibitor, radiometric; 1 µM): 88%

C#Cc1cccc(Nc2ncnc3cc(OCCOC)c(OCCOC)cc23)c1
remaining signal (cell-free assay; 0.5 µM): 113%

O=C(Nc1cccc(Nc2ncc(Br)c(NCCc3cnc[nH]3)n2)c1)N1CCCC1
remaining activity (enzyme activity, inhibitor, radiometric; 1 µM): 6%

Nc1ncnc2occ(-c3ccc(NC(=O)Nc4cc(C(F)(F)F)ccc4F)cc3)c12
remaining signal (cell-free assay, inhibitor; 20 µM): 48%

Cc1ccc(C(=O)NCc2ccsc2)cc1C#Cc1cn(C(C)C)c2ncnc(N)c12
activity vs control (enzyme activity, inhibitor; 1 µM): 101%

CO[C@H]1CC[C@H](CNc2ccc(S(=O)(=O)NC(=O)c3ccc(N4CCN(CC5=C(c6ccc(Cl)cc6)CC(C)(C)CC5)CC4)cc3Oc3cnc4[nH]ccc4c3)cc2[N+](=O)[O-])CC1
remaining binding (cell-free assay, competition with immobilised ligand; 1 µM): 82%

Cc1cc(NC(=O)c2cccc3cc(-c4cccc5[nH]nc(N)c45)ccc23)ccc1F
activity vs control (enzyme activity, inhibitor; 0.1 µM): 95%

c1ccc(CNc2nc(N3CCOc4ccccc43)nc3c2CCCC3)cc1
inhibition (target engagement in cells, inhibitor, chemoproteomics; 20 mM): -9%

CS(=O)(=O)N1CCCC(NC(=O)[C@H](CCC2CCCCC2)NC(=O)c2ccc(CNc3ncnc4c3nnn4-c3ccccc3)cc2)C1 (stereo partly shown)
remaining binding (cell-free assay, competition with immobilised ligand; 0.1 µM): 100%

O=C(Nc1cnn(-c2csc(C(=O)NC3COC3)c2)c1)Nc1ccccc1Cl
remaining activity (enzyme activity, inhibitor; 5 µM): 134%

Cc1nn(CC(F)(F)F)cc1Nc1ncc(Br)c(NCCCNC(=O)C2CCC2)n1
remaining activity (enzyme activity, inhibitor, radiometric; 1 µM): 3%

C[C@@H](c1cccc(C#N)c1)n1cc(Cl)cc(C(N)=O)c1=N
remaining binding (cell-free assay, competition with immobilised ligand; 1 µM): 72%

FC(F)(F)Oc1cccc(-c2cnc3ccc(-c4ccncc4)nn23)c1
activity vs control (enzyme activity, inhibitor, radiometric; 5 µM): 92%
